# Screening data deposited in PubChem by The Scripps Research Institute Molecular Screening Center.
# An excerpt weighted towards active compounds, which were near 3.5% of everything screened.
# ABHD4 inh = inhibitors of mouse ABHD4 | Q8VD66 | purified mABHD4, FP-Rh probe fluorescence polarization | inhibition, % at 8.92 µM | actives 0.54% (n = 370,000) | AID 720543;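 active = inhibition exceeding the mean over every tested compound plus 3 SD, cut at about 30% in these data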;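 note: 0% = plate median of compound wells and 100% = S159A mutant with DMSO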
# Target sequence (Q8VD66 whole entry, looked up): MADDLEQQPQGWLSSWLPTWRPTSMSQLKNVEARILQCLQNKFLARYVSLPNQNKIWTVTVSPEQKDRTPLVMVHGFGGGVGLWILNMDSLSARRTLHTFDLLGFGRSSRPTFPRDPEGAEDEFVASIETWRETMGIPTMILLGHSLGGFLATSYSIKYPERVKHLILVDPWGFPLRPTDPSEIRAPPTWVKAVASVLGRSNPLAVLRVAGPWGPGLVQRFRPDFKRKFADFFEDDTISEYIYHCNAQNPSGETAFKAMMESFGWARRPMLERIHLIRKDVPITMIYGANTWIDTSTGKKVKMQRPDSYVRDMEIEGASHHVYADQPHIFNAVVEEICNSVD
#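 Material: mouse ABHD4 enzyme, wild type; Benchmarks: S159A mutant high control, sample median low control; Buffer or medium: HEPES pH 7.0, NaCl, Pluronic buffer; Signal: fluorescence polarization; Read-out: percent inhibition of probe binding, normalized to plate controls; Timing: pre-incubation 45 min, probe exposure 60 min, at 25 °C; Dosing: 8.92 µM, single dose.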
# rCAG binder = binds r(CAG) RNA repeats; r(CAG) RNA repeat, TO-PRO-1 dye displacement fluorescence; actives 1.3% (n = 370,000); AID 651821; inhibition, % at 3 µM;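 active = inhibition above the plate cutoff, the mean of all test compounds on that plate plus 3 SD, cut at about 35% in these data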;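 note: 0% = DMSO alone and 100% = 100 µM mitoxantrone as full dye displacement; higher means more dye released from RNA so lower well fluorescence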
# TCR CD3 inh = human TCR-CD3 binding inhibition. TAMRA-labeled TCR probe fluorescence, biochemical. actives 0.37% (n = 360,000). inhibition, % at 9.4 µM;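 note: recombinant mutant TCR 2C K166C tagged with TAMRA read by polarization; 0% = receptor in buffer alone and 100% = receptor with positive control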
# PRMT1 inh = blocks human protein arginine methyltransferase 1; Q99873; recombinant PRMT1, activity-based probe fluorescence polarization; inhibition, % at 2.79 µM; actives 1.3% (n = 370,000); AID 652257;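 active = inhibition above about 21% made by adding two undisclosed values, limit read from the data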
# Target sequence (Q99873 whole entry, looked up): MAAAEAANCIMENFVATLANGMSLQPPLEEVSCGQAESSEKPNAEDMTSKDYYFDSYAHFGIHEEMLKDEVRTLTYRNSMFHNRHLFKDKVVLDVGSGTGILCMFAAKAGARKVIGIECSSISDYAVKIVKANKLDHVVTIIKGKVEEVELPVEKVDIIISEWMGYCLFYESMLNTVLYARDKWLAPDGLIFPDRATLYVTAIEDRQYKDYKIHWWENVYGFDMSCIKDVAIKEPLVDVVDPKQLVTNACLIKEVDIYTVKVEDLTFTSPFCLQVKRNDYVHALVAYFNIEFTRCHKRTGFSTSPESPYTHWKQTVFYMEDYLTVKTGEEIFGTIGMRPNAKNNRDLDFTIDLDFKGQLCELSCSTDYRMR
# SIAE inh = human SIAE inhibition, primary screen | SIAE FP-Rh probe binding, fluorescence polarization | inhibition, % at 9.66 µM | actives 0.69% (n = 370,000);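 active = inhibition above a cutoff: mean of compounds within the control limits plus 3 SD of those, cut at about 17% in these data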;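 note: 0% = plate median of compound wells and 100% = probe without SIAE protein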
# HTRA1 inh = inhibitors of human serine peptidase HTRA1; actives 0.5% (n = 340,000); Q92743; recombinant HTRA1, FP-rhodamine activity-based probe, fluorescence polarization; inhibition, % at 5.96 µM; in the data active = inhibition above about 36%;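 note: 0% = enzyme with DMSO and 100% = wells lacking enzyme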
# HTRA1 inh conf = confirmation of human HTRA1 inhibitors; actives 66% (n = 1,600); inhibition, % at 5.96 µM; shares compounds with HTRA1 inh; recombinant HTRA1, FP-rhodamine activity-based probe, fluorescence polarization;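 active = mean inhibition over three repeats above a set limit taken from the earlier primary screen, cut at about 37% in these data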;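 note: 0% = HTRA1 with DMSO and 100% = wells lacking HTRA1; inhibitors block probe binding so polarization drops and inhibition rises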
# BSA probe FL = BSA probe counter-screen for TCR-CD3 inhibitors. shares compounds with TCR CD3 inh. TAMRA-labeled BSA probe fluorescence counterscreen. inhibition, % at 9.4 µM. actives 10% (n = 1,200). AID 652035; in the data active = inhibition above about 23%;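 note: 0% = buffer low control and 100% = reference high control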
# TCR-CD3 conf = confirmation of human TCR-CD3 interaction inhibitors; shares compounds with TCR CD3 inh; TAMRA-labeled TCR probe fluorescence binding assay; inhibition, % at 9.4 µM; actives 48% (n = 1,200); AID 652036
# PRMT1 inh conf = confirmation of human PRMT1 inhibitors; inhibition, % at 2.79 µM; AID 687036; actives 42% (n = 3,300); recombinant His-PRMT1, activity-based probe fluorescence polarization; shares compounds with PRMT1 inh;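 active = mean inhibition across replicates above the hit cutoff derived for the earlier primary screen, cut at about 22% in these data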
# mABHD4 conf = confirmation of mouse ABHD4 inhibitors | purified mABHD4, FP-Rh probe fluorescence polarization | AID 720658 | actives 55% (n = 1,800) | inhibition, % at 8.92 µM | shares compounds with ABHD4 inh;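 active = mean inhibition across replicates above the hit cutoff set in the primary screen, cut at about 30% in these data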;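 note: 0% = wild-type ABHD4 with DMSO and 100% = catalytically dead S159A mutant with DMSO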
# SIAE inh conf = confirmation of human SIAE inhibitors. shares compounds with SIAE inh. SIAE FP-Rh activity-based probe, fluorescence polarization. inhibition, % at 9.66 µM. actives 13% (n = 2,300). AID 1117263;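 active = mean inhibition of the replicates above the hit cutoff set in the primary screen, cut at about 17% in these data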;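 note: 0% = SIAE with DMSO and probe and 100% = probe without SIAE; inhibitors lower polarization as more probe stays unbound to SIAE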
# Starred values were filed as active, the others as inactive; nt = no result shown. Cut-off read from the data, not from the text of the source, unless noted: active = inhibition above about 19%; inactive = the rest.
SMILES,ABHD4 inh,rCAG binder,TCR CD3 inh,PRMT1 inh,SIAE inh,HTRA1 inh,BSA probe FL,TCR-CD3 conf,others
COc1ccc(Cc2cn(C)c(N)n2)cc1,2,4,nt,3,3,nt,nt,nt,
CC(=O)NCC1=C(c2ccc(S(C)(=O)=O)cc2)C[C@@H]2CC[C@H]1N2CCOc1ccccc1,5,-1,9,0,5,nt,nt,nt,
COc1cccc2c1C(=O)c1c(O)c3c(c(O)c1C2=O)CC(O)(C(C)=NO)CC3OC1CC(N)C(O)C(C)O1 (stereo unspecified),59*,7,143*,145*,55*,56*,167*,136*,HTRA1 inh conf=67*;PRMT1 inh conf=139*;mABHD4 conf=59*;SIAE inh conf=44*
O=C(O)CNC1c2ccccc2CSc2ccccc21 (stereo unspecified),3,3,-1,21*,-1,nt,nt,nt,
C[C@H]1CNCCN1c1ccc(N2CC[C@H](O)C2)c(C#N)c1,1,2,10,-1,12,nt,nt,nt,
CC(C)(C)NC(=O)CN1C(=O)[C@@H](Cc2c[nH]c3ccccc23)N=C(c2ccccc2)c2ccccc21,-8,5,nt,-3,3,nt,nt,nt,
CCCCCn1c(=O)c(C(=O)Nc2ccccn2)c(O)c2ccccc21,1,0,-5,-2,2,2,nt,nt,
CCCCCC[N+](=O)[O-],-2,-1,2,0,-1,2,nt,nt,
Cc1nc2ccccc2c(=O)n1/N=C/c1cc(Br)cc(Br)c1O,9,9,46*,0,2,36*,-12,47*,HTRA1 inh conf=95*
COC(=O)C1=C(c2ccc(OC(F)(F)F)cc2)C[C@@H]2CC[C@H]1N2C(=O)N1CCc2cc(OC)c(OC)cc2C1,-1,0,2,-1,0,nt,nt,nt,
CCN(CC)C(=O)c1ccc2c(c1)C1C=CCC1C(C(=O)O)N2 (stereo unspecified),54*,46*,24*,49*,17,59*,nt,nt,HTRA1 inh conf=55*
C=CCN1C[C@H](C)N(C(c2ccc(C(=O)N(CC)CC)cc2)c2cccc(OC)c2)CC1C (stereo partly specified),-6,-1,-4,-7,3,nt,nt,nt,
CN1C(=O)NC(=O)/C(=C/c2ccc([N+](=O)[O-])o2)C1=O,-5,21,20*,24*,4,nt,-6,7,
CC(C)Nc1ccc(Nc2ccccc2)cc1,43*,7,-3,25*,12,69*,nt,nt,HTRA1 inh conf=53*;PRMT1 inh conf=70*;mABHD4 conf=34*
O=c1[nH]c(=S)n(C2CC2)c(O)c1/C=N/Nc1ccccc1,-14,13,-16,19,-1,-4,nt,nt,
Nc1ccc(CCN2CCN(c3cccc(C(F)(F)F)c3)CC2)cc1,-3,0,44*,-8,4,-1,-4,0,
CC(c1ccccc1)n1cc(C(=O)NC2CCCC2)nn1 (stereo unspecified),-2,1,nt,0,-2,nt,nt,nt,
CCN(CC)C(=O)c1ccc2c(c1)C1C(Cl)C(Sc3ccccc3[N+](=O)[O-])CC1C(C(=O)O)N2 (stereo unspecified),nt,nt,nt,nt,nt,78*,nt,nt,HTRA1 inh conf=77*
CC(C)Oc1ccc(C2C(C#N)=C(N)Oc3c2c(=O)oc2ccccc32)cc1 (stereo unspecified),3,5,-5,2,-3,-1,nt,nt,
Oc1cccc2nc3ccccc3nc12,18,3,0,-2,18*,67*,nt,nt,HTRA1 inh conf=60*;SIAE inh conf=-10
Nc1ccc(CCN2CCCC2)cc1,4,4,2,4,3,-1,nt,nt,
OC1CN2CCC(O)C2C(O)C1O (stereo unspecified),-3,0,8,-1,11,nt,nt,nt,
O=C(NC1CN2CCC1CC2)c1ccc(Cl)cc1 (stereo unspecified),-3,0,1,-4,1,nt,nt,nt,
CN1CCc2cc3c(c4c2C1Cc1ccccc1-4)OCO3 (stereo unspecified),46*,-7,7,51*,24*,68*,nt,nt,HTRA1 inh conf=2;mABHD4 conf=50*;SIAE inh conf=3
CCCCCN1C(=O)c2cc(OC)ccc2[C@@]2(C(=O)OCC)Cc3cc(Cl)ccc3[C@@H]12,-5,3,-1,-2,-5,nt,nt,nt,
SMILES,ABHD4 inh,rCAG binder,TCR CD3 inh,PRMT1 inh,SIAE inh,HTRA1 inh,BSA probe FL,TCR-CD3 conf,others
CCCCCCn1c(=O)c(C(=O)Nc2ncccc2O)c(O)c2ccccc21,6,1,26*,3,3,7,-3,22*,
NN=C1C(Cl)=C(Cl)C(Cl)=C1Cl,28,14,23*,26*,0,26,11,9,PRMT1 inh conf=7
CC/C(=N\NC(=O)c1ccccc1)c1c(O)n(Cc2ccccc2)c(=O)[nH]c1=O,6,17,21*,1,11,nt,2,16,
S=C(NCCc1ccccc1)N1Cc2cc(-c3ccccc3)ccc2-n2nncc2C1,-49,8,22*,-1,-24,nt,10,7,
O=C(NC1CN2CCC1CC2)c1cc(-c2ccc(Cl)cc2)nc2ccccc12 (stereo unspecified),8,15,nt,-2,4,nt,nt,nt,
CCCCn1c(=O)c(C(=O)Nc2ccccc2N)c(O)c2ccccc21,3,5,-9,4,-11,40*,nt,nt,HTRA1 inh conf=20
CN1CCC(c2c[nH]c3ccc(O)cc23)CC1,9,1,-5,1,12,4,nt,nt,
CCCN1CCc2cc(O)cc3c2[C@H]1Cc1ccc(O)c(O)c1-3,69*,8,3,77*,14,62*,nt,nt,HTRA1 inh conf=48*;mABHD4 conf=30*
CC[C@@H]1C[C@H]2CC[C@H](O2)[C@H](C)C(=O)O[C@@H](C)C[C@@H]2CC[C@@H](O2)[C@@H](C)C(=O)O[C@H](C)C[C@H]2CC[C@H](O2)[C@H](C)C(=O)O[C@@H](C)C[C@@H]2CC[C@@H](O2)[C@@H](C)C(=O)O1,-3,2,2,-1,10,nt,nt,nt,
